≈ marks a conversion by molar mass, not a printed value. Calls of active or inactive are those of the source. No cut-off for these calls is given here.
Assays:
Cutibacterium acnes = assay: Antimicrobial activity against 1X10'-3 cfu/ml Propionibacterium acnes ATCC 11827 after 1 to 4 days; type: functional
In short: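 Compounds were taken from an acetone stock (10 mg/mL), diluted in culture medium and set up as serial dilutions with duplicate blanks. After 1–4 days of incubation, bacterial growth was estimated by turbidimetry or agar plating to give the MIC.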

Mus musculus = assay: Acute toxicity in mouse at 2 g/kg; conditions: in vivo
[1] = Antioxidant activity assessed as ABTS radical scavenging activity by TEAC method; type: functional
In short: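 The ABTS radical cation was diluted in PBS, pH 7.4, to an absorbance of 0.70 ± 0.02 at 734 nm at 37 °C. Graded dilutions of compound were added, and absorbance was read at 5, 10, 15 and 20 min after addition.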

[2] = test system: Staphylococcus epidermidis; assay: Antimicrobial activity against 1.6X10'-3 cfu/ml Staphylococcus epidermidis ATCC 12228 after 1 to 4 days; type: functional
In short: (§1)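 Compounds were dissolved in acetone (10 mg/mL stock) and diluted with culture medium into serial dilutions. Tests used Mueller-Hinton broth with 1% Tween 20, incubated aerobically at 36 ± 1 °C for 1–4 days alongside duplicate blanks. Growth was scored by turbidimetry or by plating on agar, and MIC was recorded.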

Staphylococcus aureus = assay: Antimicrobial activity against 1.5X10'-3 cfu/ml Staphylococcus aureus ATCC 6538 after 1 to 4 days; type: functional; in short: as §1

## O=c1c(C(c2ccc([N+](=O)[O-])cc2)c2c(O)oc3ccccc3c2=O)c(O)oc2ccccc12
Cutibacterium acnes
  MIC: 0.5 µg/mL (≈ 1.09 µM)
Mus musculus
  Activity: Non-toxic
[1]
  Activity: Active
[2]
  MIC: 1.3 µg/mL (≈ 2.84 µM)
Staphylococcus aureus
  MIC: 3.7 µg/mL (≈ 8.09 µM)

## O=c1oc2ccccc2c(O)c1C(c1cc([N+](=O)[O-])ccc1O)c1c(O)c2ccccc2oc1=O
[1]
  Activity: Active

## COc1ccc(C(c2c(O)c3ccccc3oc2=O)c2c(O)c3ccccc3oc2=O)cc1
Mus musculus
  Activity: Non-toxic
[1]
  Activity: Active

## Cc1ccc(C(c2c(O)c3ccccc3oc2=O)c2c(O)c3ccccc3oc2=O)cc1
Mus musculus
  Activity: Non-toxic
[1]
  Activity: Active

## O=c1c(C(c2ccc(C(c3c(O)oc4ccccc4c3=O)c3c(O)oc4ccccc4c3=O)cc2)c2c(O)oc3ccccc3c2=O)c(O)oc2ccccc12
Mus musculus
  Activity: Non-toxic
[1]
  Activity: Active

## O=c1oc2ccccc2c(O)c1C(c1cccc(O)c1O)c1c(O)c2ccccc2oc1=O
Cutibacterium acnes
  MIC: 0.5 µg/mL (≈ 1.13 µM)
Mus musculus
  Activity: Non-toxic
[1]
  Activity: Active
[2]
  MIC: 1.9 µg/mL (≈ 4.28 µM)
Staphylococcus aureus
  MIC: 6.5 µg/mL (≈ 14.6 µM)

## O=c1c(C(c2ccccc2)c2c(O)oc3ccccc3c2=O)c(O)oc2ccccc12
[1]
  Activity: Active

## COc1cc(C(c2c(O)oc3ccccc3c2=O)c2c(O)oc3ccccc3c2=O)cc(OC)c1OC
[1]
  Activity: Active
